Compounds with a hit are over-represented: about 2.1% of the library has one in this group of screens.
APJ agonist: activates the human apelin receptor APJ; activation, % at 20 µM; CHO-K1 APJ PathHunter beta-arrestin, luminescence; 0% DMSO wells, 100% apelin; 0.11% of 330,000 active; P35414;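 active = activation more than six SD over the plate average, tested at 20 µM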;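 note: 0% = DMSO alone and 100% = apelin-13 at 10 nM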
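Material: engineered CHO-K1 APJ arrestin reporter cells; amount: 1000 CHO-K1 reporter cells seeded per well; incubation: compound stimulation 90 min at 25 °C, detection 60 min; signal: luminescent beta-gal fragment complementation, chemiluminescent substrate; read-out basis: APJ agonist activity; controls: DMSO-only wells as negative, 10 nM Apelin-13 as positive control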
EBI2 block: EBI2 (human) antagonism; inhibition, % at 5 µM; AID 651636; 0.81% of 360,000 active; P32249; EBI2 beta-arrestin recruitment, luminescence, 7a,25-OHC stimulated; in the data active = inhibition above about 38%;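 note: enzyme fragment complementation signal reports receptor beta-arrestin coupling in cells; 0% = agonist plus DMSO wells and 100% = wells without agonist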
CCR6 antagonist: antagonists of human CCR6 receptor. CHO-K1 CCR6 PathHunter beta-arrestin, luminescence, CCL20-stimulated. AID 493098. inhibition, % at 20 µM. 0.49% of 340,000 active;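 active = compounds whose inhibition of the agonist-driven luminescence signal at 20 µM reaches about 50%, limit read from the data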;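 note: cells stimulated with CCL20 at 14 nM final; plate controls were DMSO with CCL20 for no effect and DMSO without agonist for full effect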
CXCR6 inh: CXCR6 (human) receptor inhibition; O00574; CHO-K1 PathHunter CXCR6 beta-arrestin, luminescence; inhibition, % at 20 µM; 0.36% of 360,000 active; in the data active = inhibition above about 34%, passing the limit was not always enough;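 note: antagonist mode with CXCL16 agonist at 10 nM final; 0% = 10 nM CXCL16 with DMSO and 100% = unstimulated wells without agonist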
m5-HT2A agonist: mouse HTR2A agonism via beta-arrestin recruitment | P35363 | CHO-K1 mHTR2A beta-arrestin complementation, luminescence; percent of 30 µM serotonin response | activation, % at 7.6 µM | 0.66% of 360,000 active;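 active = activation above a run cutoff, the mean activation of all tested compounds plus 3 SD, cut at about 14% in these data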;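 note: 0% = plate median of compound wells and 100% = 30 µM serotonin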
Target sequence (P35363 whole entry, looked up): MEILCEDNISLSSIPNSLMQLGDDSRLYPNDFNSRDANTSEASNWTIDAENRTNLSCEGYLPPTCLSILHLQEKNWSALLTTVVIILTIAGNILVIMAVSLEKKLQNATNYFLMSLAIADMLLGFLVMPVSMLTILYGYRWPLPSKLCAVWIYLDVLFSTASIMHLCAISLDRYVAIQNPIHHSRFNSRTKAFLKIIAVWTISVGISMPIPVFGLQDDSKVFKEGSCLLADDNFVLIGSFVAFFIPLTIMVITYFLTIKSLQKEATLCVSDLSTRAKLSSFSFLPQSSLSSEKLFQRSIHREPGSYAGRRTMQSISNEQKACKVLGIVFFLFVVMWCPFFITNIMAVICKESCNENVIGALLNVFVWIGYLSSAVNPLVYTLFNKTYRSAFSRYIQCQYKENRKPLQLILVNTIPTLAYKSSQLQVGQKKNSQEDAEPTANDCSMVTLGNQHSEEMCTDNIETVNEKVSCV
APJ antag: APJ receptor antagonism | CHO-K1 APJ beta-arrestin complementation, luminescence | inhibition, % at 20 µM | 0.32% of 330,000 active | P35414;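 active = inhibition above about 40% at 20 µM, limit read from the data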;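 note: cells challenged with 10 nM apelin-13 agonist together with compound; plate controls were apelin-13 plus DMSO wells for no effect and DMSO wells lacking apelin-13 for full effect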
EBI2 conf: confirmation of human EBI2 receptor antagonists. shares compounds with EBI2 block. EBI2 beta-arrestin luminescence, 7a,25-OHC antagonism. inhibition, % at 5 µM. 29% of 2,400 active. AID 651997;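 active = inhibition of at least 50%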
EBI2 agonist: EBI2 agonism counter-screen. shares compounds with EBI2 block. EBI2-expressing cells, agonist mode, luminescence, 60 min; 0% vehicle, 100% 7α,25-dihydroxycholesterol control. activation, % at 5 µM. 2,400 tested, under 10 active;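 active = activation of at least 50%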
bGal counter: counter-screen for EBI2 antagonists: E. coli beta-galactosidase inhibition. shares compounds with EBI2 block. purified beta-galactosidase, luminescent Galacton Star, 15 min. inhibition, % at 5 µM. 1% of 2,400 active;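 active = replicate-average signal at least 3 plate SD below neutral wells, shown as high inhibition, flagging enzyme-inhibiting false positives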;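 note: 0% = DMSO wells with enzyme and 100% = wells lacking enzyme; higher means stronger loss of beta-gal luminescence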
The depositor's hits bear a star.

How did O=C1c2ccccc2C(=O)N1CCc1c[nH]c2ccccc12 do in these assays?
APJ agonist: -1; EBI2 block: 23; CCR6 antagonist: 9; CXCR6 inh: 10; m5-HT2A agonist: -3; APJ antag: 12

What do the screens show for `Nc1ccc(C(=O)O)cc1`?
APJ agonist: 0; EBI2 block: 0; CCR6 antagonist: 1; CXCR6 inh: -1; m5-HT2A agonist: 3; APJ antag: 2

How did COc1ccc2[nH]c(C(=O)N3CCC(Cc4ccccc4)CC3)cc2c1 do in these assays?
APJ agonist: -1; EBI2 block: 84*; CCR6 antagonist: 4; CXCR6 inh: 2; m5-HT2A agonist: -2; APJ antag: -10; EBI2 conf: 51*; EBI2 agonist: -1; bGal counter: -12

What do the screens show for `CO/N=C/c1ccc(Oc2ccc(C)cc2)nc1`?
APJ agonist: -2; EBI2 block: 87*; CCR6 antagonist: 18; CXCR6 inh: -3; m5-HT2A agonist: 0; APJ antag: 10; EBI2 conf: 73*; EBI2 agonist: 0; bGal counter: 7

Results for CCOC(=O)c1cnc(SCC(=O)Nc2cc(C(F)(F)F)ccc2N2CCOCC2)nc1N ?
APJ agonist: 1; EBI2 block: 85*; CCR6 antagonist: 31; CXCR6 inh: -12; m5-HT2A agonist: 3; APJ antag: 2; EBI2 conf: 86*; EBI2 agonist: 3; bGal counter: 5

What do the screens show for `O=C1CCc2cc(S(=O)(=O)N3CCCC3C(=O)N3CCN(c4ccccc4F)CC3)ccc2N1` (configuration not stated)?
APJ agonist: -5; EBI2 block: 8; CCR6 antagonist: 6; CXCR6 inh: -4; m5-HT2A agonist: 5; APJ antag: 2

What do the screens show for `Cc1ccc(CNC(=O)C2CCN(S(=O)(=O)c3c(C)noc3C)CC2)cc1`?
APJ agonist: 1; EBI2 block: 47*; CCR6 antagonist: -9; CXCR6 inh: -6; m5-HT2A agonist: 0; APJ antag: 10; EBI2 conf: 18; EBI2 agonist: 1; bGal counter: -10

How did CCOC(=O)CNC(=S)N(CCCN1CCCCCC1)Cc1cccs1 do in these assays?
APJ agonist: -3; EBI2 block: 5; CCR6 antagonist: 20; CXCR6 inh: 8; m5-HT2A agonist: 7; APJ antag: 11

How did O=C1C=C(c2ccc3c(c2)OCO3)C[C@@H](c2ccc(F)cc2)C1 do in these assays?
APJ agonist: -3; EBI2 block: 12; CCR6 antagonist: 16; CXCR6 inh: 0; m5-HT2A agonist: 4; APJ antag: 3

What do the screens show for `COc1ccc(-c2nc(N)ncc2-c2ccc(OC)c(OC)c2)c(O)c1`?
APJ agonist: -1; EBI2 block: 57*; CCR6 antagonist: 4; CXCR6 inh: 1; m5-HT2A agonist: 3; APJ antag: 10; EBI2 conf: 27; EBI2 agonist: 0; bGal counter: -6

What do the screens show for `COc1cc(S(=O)(=O)NCc2ccc3c(c2)OCO3)c(OC)cc1C`?
APJ agonist: -2; EBI2 block: -3; CCR6 antagonist: 2; CXCR6 inh: 1; m5-HT2A agonist: -2; APJ antag: 7

What do the screens show for `CC(C)C[C@@H](CN1CCC[C@@H]1CN1C(=S)NC[C@@H]1Cc1ccc(O)cc1)N1C[C@H](Cc2ccc(O)cc2)N(CCc2ccccc2)C1=S`?
EBI2 block: 74*; CXCR6 inh: 1; m5-HT2A agonist: 2; EBI2 conf: 19; EBI2 agonist: 0; bGal counter: -11

What do the screens show for `CSc1ccc(/C=C/C(=O)c2ccc(NC(C)=O)cc2)cc1`?
APJ agonist: -2; EBI2 block: 80*; CCR6 antagonist: 10; CXCR6 inh: 6; m5-HT2A agonist: -5; APJ antag: 2; EBI2 conf: 40; EBI2 agonist: 0; bGal counter: 6

How did NS(=O)(=O)c1ccc(N/N=C/c2ccc(O)cc2O)c([N+](=O)[O-])c1 do in these assays?
APJ agonist: 1; EBI2 block: 43*; CCR6 antagonist: 46; CXCR6 inh: 24; m5-HT2A agonist: -11; APJ antag: -2; EBI2 conf: 18; EBI2 agonist: -2; bGal counter: 2

How did N#Cc1ccc(NCC(=O)Nc2ccc(S(=O)(=O)N3CCCCC3)cc2)cc1 do in these assays?
APJ agonist: 2; EBI2 block: 7; CCR6 antagonist: 2; CXCR6 inh: 1; m5-HT2A agonist: -1; APJ antag: -13

What do the screens show for `O=C(CSc1nc(Nc2ccccc2)nc(N2CCOCC2)n1)Nc1ccc(Br)cc1F`?
APJ agonist: 9; EBI2 block: 46*; CCR6 antagonist: -4; CXCR6 inh: -1; m5-HT2A agonist: -1; APJ antag: -23; EBI2 conf: -2; EBI2 agonist: -1; bGal counter: -12

Results for CCCn1c(SCC(=O)NCc2ccc3c(c2)OCO3)n[nH]c1=O ?
APJ agonist: -2; EBI2 block: -5; CCR6 antagonist: -1; CXCR6 inh: 7; m5-HT2A agonist: 1; APJ antag: -16

What do the screens show for `COCCN(CCOC)S(=O)(=O)c1ccc(C(=O)Nc2sc3c(c2C(N)=O)CCCCC3)cc1`?
APJ agonist: 2; EBI2 block: 10; CCR6 antagonist: 14; CXCR6 inh: 4; m5-HT2A agonist: 2; APJ antag: 32

How did COc1ccc(Br)cc1CN(C)C(C)C(=O)Nc1cc([N+](=O)[O-])ccc1OC (configuration not stated) do in these assays?
APJ agonist: -5; EBI2 block: 40*; CCR6 antagonist: 7; CXCR6 inh: 7; m5-HT2A agonist: -2; APJ antag: 4; EBI2 conf: 13; EBI2 agonist: 1; bGal counter: 0

How did COc1ccc2cc(C(=O)N3CCC(Cc4ccccc4)CC3)[nH]c2c1 do in these assays?
APJ agonist: -1; EBI2 block: 77*; CCR6 antagonist: 0; CXCR6 inh: 9; m5-HT2A agonist: 1; APJ antag: -2; EBI2 conf: 53*; EBI2 agonist: 1; bGal counter: 3

Results for CC1(C(=O)NCc2ccccc2)CCC(=O)N1CCc1c[nH]c2ccccc12 (configuration not stated) ?
EBI2 block: 1; CXCR6 inh: 0; m5-HT2A agonist: -2

How did O=C(CSc1ccc2c(c1)OCCO2)NCCc1ccc(Cl)cc1Cl do in these assays?
APJ agonist: 0; EBI2 block: 63*; CCR6 antagonist: 4; CXCR6 inh: -2; m5-HT2A agonist: -6; APJ antag: -20; EBI2 conf: 27; EBI2 agonist: 0; bGal counter: -12

High-throughput results: PubChem BioAssay, several laboratories
